Experimental data published in ChEMBL document CHEMBL1687840, “Vancomycin bonded to bone grafts prevents bacterial colonization” (Antimicrob Agents Chemother, 2011).
The source made the active and inactive calls. The rule behind the calls is not given here.

What was measured:
Homo sapiens = species on record: Homo sapiens; experiment: Binding affinity to human morselized allograft bone by immunohistochemical analysis
Method in brief: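 Human cancellous/cortical bone granules (0.5–2.0 mm), EDTA-treated, with covalently coupled VAN and washed until eluent gave no S. aureus disk-diffusion inhibition. PBS-washed ×3, blocked 1 h in 10% FBS/PBS, rabbit anti-VAN IgG (1:500) 12 h at 4°C, Alexa 488 anti-rabbit (1:1,000) 1 h RT, epifluorescence read-out. Uncoupled bone as control.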

[1] = Stability of the human bone graft-bound drug in air after 7 days by immunofluorescent staining; type: ADME; conditions: 168 h
Method in brief: (§1)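 About 10 mg modified allograft held 7 days at 37°C in 1 ml water, PBS, DMEM-F-12 with 10% FBS, or S. aureus in TSB (bacteria removed by 30 min sonication in 1% SDS), or kept dry in air; then PBS-washed, blocked in 10% FBS/PBS 1 h, rabbit anti-VAN IgG 1:500 at 4°C 12 h, Alexa Fluor 488 anti-rabbit 1:1,000 RT 1 h, viewed by epifluorescence.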

[2] = Stability of the human bone graft-bound drug in water after 7 days by immunofluorescent staining; type: ADME; conditions: 168 h; method in brief: as §1
[3] = Stability of the human bone graft-bound drug in phosphate buffer saline after 7 days by immunofluorescent staining; type: ADME; conditions: 168 h; method in brief: as §1
[4] = Stability of the human bone graft-bound drug in dulbecco modified eagle medium after 7 days by immunofluorescent staining; type: ADME; conditions: 168 h; method in brief: as §1
[5] = Stability of the human bone graft-bound drug 7 days after incubation with Staphylococcus aureus in trypticase soy broth by immunofluorescent staining; type: ADME; conditions: 168 h; method in brief: as §1
Staphylococcus aureus [6] = experiment: Antibacterial activity against Staphylococcus aureus Xen36 infected in drug treated human morselized bone allograft assessed as inhibition of biofilm formation after 5 hrs by confocal laser scanning microscopy; type: functional, organism-based
Method in brief: (§2)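 Allograft morsels challenged with S. aureus (1 ml, 1 × 10^4 CFU/ml) in TSB at 37°C without agitation for 5 or 12 h, washed three times in PBS, stained with Live/Dead BacLight (20 min, RT), imaged by confocal laser scanning microscopy with Z-plane optical sectioning and reconstruction.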

Staphylococcus aureus [7] = experiment: Antibacterial activity against Staphylococcus aureus Xen36 infected in drug treated human morselized bone allograft assessed as inhibition of biofilm formation after 12 hrs by confocal laser scanning microscopy; type: functional, organism-based; method in brief: as §2
Staphylococcus aureus [8] = experiment: Antibacterial activity against Staphylococcus aureus Xen36 infected in drug treated human morselized bone allograft assessed as inhibition of biofilm formation after 6 hrs by scanning electron microscopy; type: functional, organism-based
Method in brief: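 Allograft morsels exposed to S. aureus in TSB for 6 h, then examined by scanning electron microscopy at low magnification, ×1,500 and ×4,000 for adherent bacteria and biofilm.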

Escherichia coli = experiment: Antibacterial activity against Escherichia coli DH5[alpha] infected in drug treated human morselized bone allograft assessed as reduction of bacterial count after up to 12 hrs by colony counting; type: functional, organism-based
Method in brief: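 Sterilized allograft granules (0.5–2.0 mm, human cancellous/cortical) incubated without agitation at 37°C in TSB with 1 ml of 1 × 10^4 CFU/ml bacteria (overnight TSB culture, 250 rpm, 37°C) for 2, 5, 8 or 12 h; washed three times with PBS, three more times, sonicated 5 min in 0.3% Tween 80/PBS, serially diluted, plated on Petrifilms and colonies counted; S. aureus shown as % of control per time point.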

Staphylococcus aureus [9] = experiment: Antibacterial activity against Staphylococcus aureus Xen36 infected in drug treated human morselized bone allograft assessed as reduction of bacterial count after 12 hrs followed by additional 4 hrs in presence of 10 ug/ml of drug by colony counting; type: functional, organism-based
Method in brief: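 Control or modified allograft incubated with S. aureus (1 ml, 10^4 CFU/ml) in TSB 12 h, either with 10 μg/ml solution VAN added alongside inoculum, or washed, transferred and given 4 h in TSB with 10 μg/ml VAN; after 16 h total, washed, adherent bacteria sonicated off, plated and counted, expressed as % of control per condition.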

[10] = Cytotoxicity in human FOB on drug treated bone allograft assessed as morphological changes after 48 hrs by propidium iodide staining
Method in brief: (§3)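 Cortical allograft pieces (1 × 1 cm; 70% ethanol, PBS and medium rinses, 10 min UV) seeded with 1 ml of 50,000 cells/ml hFOB in DMEM-F-12 with 10% FBS; after 48 h fixed (4% paraformaldehyde), permeabilized (0.1% Triton X-100), stained with Alexa 488-phalloidin and propidium iodide 30 min RT, imaged by confocal microscopy.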

[11] = Cytotoxicity in human FOB on drug treated bone allograft assessed as changes on cytoskeletal architecture after 48 hrs by propidium iodide staining; method in brief: as §3
[12] = Cytotoxicity in human FOB on drug treated bone allograft assessed as increase of protein level after 1 day; conditions: 24 h
Method in brief: (§4)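 hFOB cells cultured on sterilized flat cortical allograft in DMEM-F-12 with 10% FBS for 1 or 3 days, lysed with M-PER buffer 30 min with shaking; total protein by Bradford assay as index of adhesion and proliferation; at least three experiments, means ± standard errors.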

[13] = Cytotoxicity in human FOB on drug treated bone allograft assessed as increase of protein level after 3 days; conditions: 72 h; method in brief: as §4
[14] = Cytotoxicity in human FOB on drug treated bone allograft assessed as release of lactate dehydrogenase after 1 day; conditions: 24 h
Method in brief: (§5)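 hFOB cells grown on flat cortical allograft 1 or 3 days; LDH released into medium measured with Tox-7 kit, given as percentage of released over total cellular LDH, normalized to day 1 controls; at least three experiments, means ± standard errors.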

[15] = Cytotoxicity in human FOB on drug treated bone allograft assessed as release of lactate dehydrogenase after 3 days; conditions: 72 h; method in brief: as §5

For `CN[C@H](CC(C)C)C(=O)N[C@H]1C(=O)N[C@@H](CC(N)=O)C(=O)N[C@H]2C(=O)N[C@H]3C(=O)N[C@H](C(=O)N[C@H](C(=O)O)c4cc(O)cc(O)c4-c4cc3ccc4O)[C@H](O)c3ccc(c(Cl)c3)Oc3cc2cc(c3O[C@@H]2O[C@H](CO)[C@@H](O)[C@H](O)[C@H]2O[C@H]2C[C@](C)(N)[C@H](O)[C@H](C)O2)Oc2ccc(cc2Cl)[C@H]1O` [VANCOMYCIN], the Activity (Homo sapiens) was “Active”, the Stability [1] was “Stable” and the Stability [2] was “Stable”. The Stability [3] was “Stable”, the Stability [4] was “Stable” and the Stability [5] was “Stable”. For the same compound, the Activity (Staphylococcus aureus [6]) was “Active”, the Activity (Staphylococcus aureus [7]) was “Active” and the Activity (Staphylococcus aureus [8]) was “Active”. The Activity (Escherichia coli) was “inactive”, the Activity (Staphylococcus aureus [9]) was “Active” and the Activity [10] was “Non-toxic”. For the same compound, the Activity [11] was “Non-toxic”, the Activity [12] was “Toxic” and the Activity [13] was “Non-toxic”. For the same compound, the Activity [14] was “Non-toxic” and the Activity [15] was “Non-toxic”.
